Key:
SNB-75 = test: Growth inhibition of human SNB75 cells at 10 uM after 48 hrs; type: functional; conditions: SNB-75, 48 h, read-out: GI
Outline: (§1)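 NCI 60-cell-line disease-oriented human tumor panel, single-dose primary screen at 10 µM. Data given as mean-graph percent growth of treated cells, reported as percent growth inhibition (GI %).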

SNB-19 = test: Growth inhibition of human SNB19 cells at 10 uM after 48 hrs; type: functional; conditions: SNB-19, 48 h, read-out: GI; outline: as §1
[1] = Growth inhibition of human SF539 cells at 10 uM after 48 hrs; type: functional; conditions: SF-539, 48 h, read-out: GI; outline: as §1
SF-268 = test: Growth inhibition of human SF268 cells at 10 uM after 48 hrs; type: functional; conditions: SF-268, 48 h, read-out: GI; outline: as §1
SW-620 = test: Growth inhibition of human SW620 cells at 10 uM after 48 hrs; type: functional; conditions: SW-620, 48 h, read-out: GI; outline: as §1
COLO 205 = test: Growth inhibition of human COLO205 cells at 10 uM after 48 hrs; type: functional; conditions: COLO 205, 48 h, read-out: GI
Outline: (§2)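 Single-dose primary screen in the NCI 60 human tumour cell line panel, run at the NCI facility. The panel covers nine subpanels: leukaemia, non-small cell lung, colon, CNS, melanoma, ovarian, renal, prostate and breast. Read-out was percent growth of treated cells, shown as a mean graph and reported as percent growth inhibition.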

NCI-H322M = test: Growth inhibition of human NCI-H322M cells at 10 uM after 48 hrs; type: functional; conditions: read-out: GI; outline: as §2
NCI-H23 = test: Growth inhibition of human NCI-H23 cells at 10 uM after 48 hrs; type: functional; conditions: NCI-H23, 48 h, read-out: GI; outline: as §2
[2] = Growth inhibition of human EKVX cells at 10 uM after 48 hrs; type: functional; conditions: read-out: GI; outline: as §2
A549 = test: Growth inhibition of human A549 cells at 10 uM after 48 hrs; type: functional; conditions: A549, 48 h, read-out: GI; outline: as §2
SR = test: Growth inhibition of human SR cells at 10 uM after 48 hrs; type: functional; conditions: read-out: GI; outline: as §1
K562 = test: Growth inhibition of human K562 cells at 10 uM after 48 hrs; type: functional; conditions: K562, 48 h, read-out: GI; outline: as §2
MOLT-4 = test: Growth inhibition of human MOLT4 cells at 10 uM after 48 hrs; type: functional; conditions: MOLT-4, 48 h, read-out: GI; outline: as §2
CCRF-CEM = test: Growth inhibition of human CCRF-CEM cells at 10 uM after 48 hrs; type: functional; conditions: read-out: GI; outline: as §2
Dihydrofolate reductase = target: T1, Dihydrofolate reductase (Bos taurus, UniProt P00376); test: Inhibition of bovine liver DHFR measured for every 1 min of 10 mins
T1 sequence (P00376 whole entry): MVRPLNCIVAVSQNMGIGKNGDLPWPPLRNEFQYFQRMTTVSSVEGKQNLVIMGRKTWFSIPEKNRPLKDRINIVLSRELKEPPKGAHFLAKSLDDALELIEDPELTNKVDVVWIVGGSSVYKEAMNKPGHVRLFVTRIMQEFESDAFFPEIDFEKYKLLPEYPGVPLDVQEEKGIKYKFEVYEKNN

[3] = Cytotoxicity against human prostate cancer cells at 10 uM after 48 hrs; type: functional; conditions: Cancer cell lines
[4] = Cytotoxicity against human colon cancer cells at 10 uM after 48 hrs; type: functional; conditions: Cancer cell lines; for CC50: read-out: LC50 (the source's name); outline: as §2
[5] = Cytotoxicity against human leukemia cells at 10 uM after 48 hrs; type: functional; conditions: Leukemia cell
T47D = test: Growth inhibition of human T47D cells at 10 uM after 48 hrs; type: functional; conditions: read-out: GI; outline: as §1
[6] = Growth inhibition of human Hs 578T cells at 10 uM after 48 hrs; type: functional; conditions: read-out: GI; outline: as §2
MCF7 = test: Growth inhibition of human MCF7 cells at 10 uM after 48 hrs; type: functional; conditions: MCF7, 48 h, read-out: GI; outline: as §2
MDA-MB-231 = test: Growth inhibition of human MDA-MB-231 cells at 10 uM after 48 hrs; type: functional; conditions: MDA-MB-231, 48 h, read-out: GI; outline: as §2
PC-3 = test: Growth inhibition of human PC3 cells at 10 uM after 48 hrs; type: functional; conditions: PC-3, 48 h, read-out: GI; outline: as §2
TK-10 = test: Growth inhibition of human TK10 cells at 10 uM after 48 hrs; type: functional; conditions: TK-10, 48 h, read-out: GI; outline: as §1
[7] = Growth inhibition of human UO31 cells at 10 uM after 48 hrs; type: functional; conditions: UO-31, 48 h, read-out: GI; outline: as §1
CAKI-1 = test: Growth inhibition of human CAKI-1 cells at 10 uM after 48 hrs; type: functional; conditions: CAKI-1, 48 h, read-out: GI; outline: as §2
SK-OV-3 = test: Growth inhibition of human SKOV3 cells at 10 uM after 48 hrs; type: functional; conditions: SK-OV-3, 48 h, read-out: GI; outline: as §1
[8] = Growth inhibition of human NCI-ADR-RES cells at 10 uM after 48 hrs; type: functional; conditions: read-out: GI; outline: as §2
[9] = Growth inhibition of human OVCAR5 cells at 10 uM after 48 hrs; type: functional; conditions: OVCAR-5, 48 h, read-out: GI; outline: as §2
[10] = Growth inhibition of human OVCAR4 cells at 10 uM after 48 hrs; type: functional; conditions: OVCAR-4, 48 h, read-out: GI; outline: as §2
SK-MEL-28 = test: Growth inhibition of human SK-MEL-28 cells at 10 uM after 48 hrs; type: functional; conditions: SK-MEL-28, 48 h, read-out: GI; outline: as §1
SK-MEL-2 = test: Growth inhibition of human SK-MEL-2 cells at 10 uM after 48 hrs; type: functional; conditions: SK-MEL-2, 48 h, read-out: GI; outline: as §1
HOP-62 = test: Growth inhibition of human HOP62 cells at 10 uM after 48 hrs; type: functional; conditions: HOP-62, 48 h, read-out: GI; outline: as §2

| Compound | inhibition of growth at 10 µM (SNB-75) | inhibition of growth at 10 µM (SNB-19) | inhibition of growth at 10 µM [1] | inhibition of growth at 10 µM (SF-268) | inhibition of growth at 10 µM (NCI-H322M) | inhibition of growth at 10 µM (NCI-H23) | inhibition of growth at 10 µM [2] | inhibition of growth at 10 µM (SR) | inhibition of growth at 10 µM (K562) | inhibition of growth at 10 µM (CCRF-CEM) | IC50 (Dihydrofolate reductase) | GI50 [3] | LC50 [3] | TGI [3] | GI50 [4] | TGI [4] | CC50 [4] | GI50 [5] | LC50 [5] | TGI [5] | other results |
| --- | --- | --- | --- | --- | --- | --- | --- | --- | --- | --- | --- | --- | --- | --- | --- | --- | --- | --- | --- | --- | --- |
| COc1cc(/C=C2\CCCC3=C(c4cc(OC)c(OC)c(OC)c4)Nc4ccccc4N=C32)cc(OC)c1OC | 45.5% | 35.6% | 64.9% | 74% | < 30% | 91.5% | 40.2% | 97.3% | 94.7% | 95.7% | 0.09 µM | 2.3 µM | > 100 µM | 53.4 µM | 1.6 µM | 5.2 µM | 36.4 µM | 1.4 µM | > 100 µM | 5 µM | inhibition of growth at 10 µM (SW-620): 94.3%; inhibition of growth at 10 µM (COLO 205): 99.8%; inhibition of growth at 10 µM (A549): 94.1%; inhibition of growth at 10 µM (MOLT-4): 99.4%; inhibition of growth at 10 µM (T47D): 76.2%; inhibition of growth at 10 µM [6]: 46.8%; inhibition of growth at 10 µM (MCF7): 63.1%; inhibition of growth at 10 µM (MDA-MB-231): 75.9%; inhibition of growth at 10 µM (PC-3): 61.8%; inhibition of growth at 10 µM (TK-10): < 30%; inhibition of growth at 10 µM [7]: 94.4%; inhibition of growth at 10 µM (CAKI-1): 93.5%; inhibition of growth at 10 µM (SK-OV-3): 54.6%; inhibition of growth at 10 µM [8]: 94.1%; inhibition of growth at 10 µM [9]: 83.5%; inhibition of growth at 10 µM [10]: 66.5%; inhibition of growth at 10 µM (SK-MEL-28): 70.6%; inhibition of growth at 10 µM (SK-MEL-2): 82.1% |
| COc1cc(/C=C2\CCCc3c2nc(N)nc3-c2cc(OC)c(OC)c(OC)c2)cc(OC)c1OC | 54.3% | 38.5% | 74.1% | 84.9% | < 30% | 88.4% | 44% | 99% | 93.6% | 97.1% | 21 µM | 2.7 µM | > 100 µM | > 100 µM | 1.1 µM | 2.6 µM | 68.3 µM | 1.3 µM | > 100 µM | 36.5 µM | inhibition of growth at 10 µM (HOP-62): 82.2%; inhibition of growth at 10 µM (T47D): 72.5%; inhibition of growth at 10 µM [6]: 63%; inhibition of growth at 10 µM (MCF7): 57%; inhibition of growth at 10 µM (MDA-MB-231): 71.1%; inhibition of growth at 10 µM (PC-3): 74.1%; inhibition of growth at 10 µM (TK-10): < 30%; inhibition of growth at 10 µM [7]: 65.7%; inhibition of growth at 10 µM (SK-OV-3): 92.8%; inhibition of growth at 10 µM [8]: 96.1%; inhibition of growth at 10 µM [9]: 93.2%; inhibition of growth at 10 µM [10]: 73.1%; inhibition of growth at 10 µM (SK-MEL-28): 75.1% |

From ChEMBL document CHEMBL3112482, “Nonclassical antifolates, part 5. Benzodiazepine analogs as a new class of DHFR inhibitors: synthesis, antitumor testing and molecular modeling study” (Eur J Med Chem, 2014)
